Structures are written as SMILES.

For one assay, the target named is T1, Alkaline phosphatase, tissue-nonspecific isozyme (Rattus norvegicus) (UniProt P08289).
T1 sequence (whole entry): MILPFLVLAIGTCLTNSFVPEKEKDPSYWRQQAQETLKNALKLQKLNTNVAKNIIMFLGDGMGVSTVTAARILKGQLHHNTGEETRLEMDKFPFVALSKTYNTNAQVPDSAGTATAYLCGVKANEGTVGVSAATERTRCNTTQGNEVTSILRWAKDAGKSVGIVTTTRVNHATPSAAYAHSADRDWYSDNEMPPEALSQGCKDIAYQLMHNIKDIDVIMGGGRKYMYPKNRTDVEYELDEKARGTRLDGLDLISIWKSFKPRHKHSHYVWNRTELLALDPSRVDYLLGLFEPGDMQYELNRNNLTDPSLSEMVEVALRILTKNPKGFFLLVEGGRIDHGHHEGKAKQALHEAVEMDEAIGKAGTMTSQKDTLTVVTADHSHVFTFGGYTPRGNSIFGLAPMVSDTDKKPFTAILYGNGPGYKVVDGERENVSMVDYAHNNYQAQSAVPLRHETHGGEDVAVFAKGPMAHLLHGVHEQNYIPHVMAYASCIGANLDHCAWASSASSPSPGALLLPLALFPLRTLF
Nature of the assay: Effect on alkaline phosphatase activity compared to control in culture of rat bone marrow stromal cells, 10E-5 M concentration. The assay is classed as tissue-based. Put shortly:
(§1)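 Rat femoral marrow stromal cells subcultured at 4 × 10^4 cells/well in α-MEM with 15% FBS, ascorbate, 10 mM β-glycerophosphate and 10^-7 M dexamethasone. Compound added day 1 to day 10-14, medium refreshed every other day. Lysate ALP (Lowry method) given as fold of control; n = 5–10; Student's t-test.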
As for `C[C@@H]1S[C@@H](C(=O)Nc2nc(-c3ccccc3)cs2)c2cc3c(cc2C1=O)OCO3`, the ALP activity worked out at 1.3. Regarding `CCOP(=O)(Cc1ccc(NC(=O)[C@H]2Cc3cc4c(cc3C(=O)CS2)OCO4)cc1)OCC`, the ALP activity came to 2.9.

Regarding `CCOP(=O)(Cc1ccc(NC(=O)[C@H]2Cc3cc4c(cc3C(=O)[C@H](CC)S2)OCO4)cc1)OCC`, the ALP activity came out at 4.6.

Turning to `CCOP(=O)(Cc1ccc(NC(=O)[C@@H]2SCC(=O)c3cc4c(cc32)OCO4)cc1)OCC`, the ALP activity was determined as 1.2. `CCOP(=O)(CCNC(=O)[C@H]1Cc2cc3c(cc2C(=O)[C@H](C)S1)OCO3)OCC` showed an ALP activity of 1.1.

`O=C1CS[C@@H](C(=O)Nc2ccc(Cl)cc2)c2cc3c(cc21)CCC3` returned an ALP activity of 1.3. In turn, `COc1cc2c(cc1OC)C(=O)CS[C@@H](C(=O)Nc1ccc(CP3(=O)OCCCCO3)cc1)C2` gave an ALP activity of 2.8. On the same count and under the same terms, to `CC1COP(=O)(Cc2ccc(NC(=O)[C@H]3Cc4cc5c(cc4C(=O)[C@H](C)S3)OCO5)cc2)OC1` (stereo partly drawn) belongs 3.

As for `CCOP(=O)(Cc1ccc(NC(=O)[C@H]2Cc3ccc(C)cc3C(=O)[C@H](c3ccccc3)S2)cc1)OCC`, the ALP activity was determined as 1.2. `CCOP(=O)(Cc1ccc(NC(=O)[C@H]2Cc3cc4c(cc3C(=O)CS2)OCCO4)cc1)OCC` came in with an ALP activity of 1.2.

Regarding `CCOP(=O)(Cc1ccc(NC(=O)[C@H]2Cc3ccc(Cl)cc3C(=O)CS2)cc1)OCC`, the ALP activity worked out at 1.1.

For the compound `CCOP(=O)(OCC)c1ccc(NC(=O)[C@H]2Cc3cc(OC)c(OC)cc3C(=O)CS2)cc1`, the ALP activity stood at 2.6. On the same count and under the same terms, the figure for `CCOP(=O)(Cc1ccc(NC(=O)[C@@H]2SCC(=O)c3cc(-c4ccc(Cl)cc4)ccc32)cc1)OCC` is 1.7; for `CCOP(=O)(Cc1ccc(NC(=O)[C@@H]2SCC(=O)c3cc(OC)c(OC)cc32)cc1)OCC` it is 2.5. Still for that read-out and setting: to `CCOP(=O)(Cc1ccc(NC(=O)[C@H]2Cc3ccccc3C(=O)CS2)cc1)OCC` belongs 1.5. With `Cc1cc2c(cc1C)[C@H](C(=O)Nc1cnccn1)SCC2=O`, the ALP activity amounted to 1.3. In turn, `CCOP(=O)(Cc1ccccc1NC(=O)[C@H]1Cc2cc3c(cc2C(=O)[C@H](C)S1)OCO3)OCC` returned an ALP activity of 1.1. `CC(C)Oc1ccc2c(=O)c(-c3ccccc3)coc2c1` registered an ALP activity of 1.6.

Consider `CCOP(=O)(Cc1ccc(NC(=O)[C@H]2Cc3cc(OC)c(OC)cc3C(=O)[C@H](C)S2)cc1)OCC`, for which the ALP activity came out at 2.3. Still for that read-out and setting: the figure for `CCOP(=O)(Cc1ccc(NC(=O)[C@H]2Cc3ccc(C)cc3C(=O)CS2)cc1)OCC` is 1.1; for `CCOc1ccc(OCC)c(NC(=O)[C@@H]2SCC(=O)c3cc(C4CCCCC4)ccc32)c1` it is 2.3.

As to `Cc1ccc(NC(=O)[C@@H]2SCC(=O)c3cc(C4CCCCC4)ccc32)cc1`, the ALP activity is 1.7. Same read-out and setting: to `COc1cc2c(cc1OC)[C@H](C(=O)Nc1ccc(Cl)cc1)SCC2=O` belongs 1.3; to `CCOP(=O)(Cc1cccc(NC(=O)[C@H]2Cc3cc4c(cc3C(=O)[C@H](C)S2)OCO4)c1)OCC`, 1.8.

As to `CCOP(=O)(OCC)c1ccc(NC(=O)[C@@H]2SCC(=O)c3cc4c(cc32)CCC4)cc1`, the ALP activity was found to be 1.1. On the same count and under the same terms, to `Cc1cc2c(cc1C)[C@H](C(=O)Nc1cccnc1)SCC2=O` belongs 1.3; to `CCOP(=O)(Cc1ccc(NC(=O)[C@@H]2SCC(=O)c3cc(C4CCCCC4)ccc32)cc1)OCC`, 2.4; to `CCOP(=O)(Cc1ccc(NC(=O)[C@H]2Cc3cc(OC)c(OC)cc3C(=O)[C@H](CC)S2)cc1)OCC`, 1.5. Same read-out and setting: the figure for `CC(C)OP(=O)(Cc1ccc(NC(=O)[C@H]2Cc3cc4c(cc3C(=O)[C@H](C)S2)OCO4)cc1)OC(C)C` is 3.9. As for `CCOP(=O)(Cc1ccc(NC(=O)[C@@H]2SCC(=O)c3cc(C)c(C)cc32)cc1)OCC`, the ALP activity amounted to 1.5.

Consider `CCOP(=O)(Cc1ccc(NC(=O)[C@@H]2SCC(=O)c3cc(CC4CCCCC4)ccc32)cc1)OCC`, for which the ALP activity worked out at 2.

As to `CCOP(=O)(Cc1ccc(NC(=O)[C@@H]2S[C@@H](C)C(=O)c3cc4c(cc32)OCO4)cc1)OCC`, the ALP activity was 1.2. Still for that read-out and setting: the figure for `CCOP(=O)(Cc1ccc(NC(=O)[C@H]2Cc3ccc(C)cc3C(=O)[C@H](C)S2)cc1)OCC` is 1.7; for `O=C1CS[C@@H](C(=O)Nc2ccc(Cl)cc2)c2ccc(C3CCCCC3)cc21` it is 2; for `CCOP(=O)(OCC)c1ccc(NC(=O)[C@H]2Cc3cc4c(cc3C(=O)[C@H](C)S2)OCO4)cc1` it is 1.8. Compound `CCOP(=O)(CCc1ccc(NC(=O)[C@H]2Cc3cc4c(cc3C(=O)[C@H](C)S2)OCO4)cc1)OCC` came in with an ALP activity of 1.9.

Regarding `CCOP(=O)(Cc1ccc(NC(=O)[C@H]2Cc3cc(OC)c(OC)cc3C(=O)[C@H](C(C)C)S2)cc1)OCC`, the ALP activity was found to be 1.4.

In the case of `COc1cc2c(cc1OC)C(=O)CS[C@@H](C(=O)Nc1ccc(CP3(=O)OCC(C)CO3)cc1)C2` (stereo partly drawn), the ALP activity was 2.7. The same measure, in the same setting: to `CCOP(=O)(OCC)c1ccc(NC(=O)[C@H]2Cc3cc(C)c(C)cc3C(=O)CS2)cc1` belongs 2.2. Still for that read-out and setting: to `COP(=O)(Cc1ccc(NC(=O)[C@H]2Cc3cc4c(cc3C(=O)[C@H](C)S2)OCO4)cc1)OC` belongs 7.2. Regarding `CCOP(=O)(Cc1ccc(NC(=O)[C@H]2Cc3cc4c(cc3C(=O)[C@H](C(C)C)S2)OCO4)cc1)OCC`, the ALP activity turned out to be 3.3. Still for that read-out and setting: the figure for `CCOP(=O)(OCC)c1ccc(NC(=O)[C@@H]2SCC(=O)c3cc(C)c(C)cc32)cc1` is 1.5.

Another assay addresses T1, Alkaline phosphatase, tissue-nonspecific isozyme (Rattus norvegicus). Nature of the assay: Effect of 10E-7 M compound on alkaline phosphatase activity compared to control in culture of rat bone marrow stromal cells. Put shortly: as §1
In the case of `CCCCOP(=O)(Cc1ccc(NC(=O)C2SCC(=O)c3cc(C4CCCCC4)ccc32)cc1)OCCCC` (stereo not drawn), the ALP activity was found to be 1.7. Still for that read-out and setting: the figure for `CCOP(=O)(Cc1ccccc1NC(=O)C1SCC(=O)c2cc(C3CCCCC3)ccc21)OCC` (stereo not drawn) is 1.5; for `COP(=O)(Cc1ccc(NC(=O)C2SCC(=O)c3cc(C4CCCCC4)ccc32)cc1)OC` (stereo not drawn) it is 1.7; for `CC(C)OP(=O)(Cc1ccc(NC(=O)C2SCC(=O)c3cc(C4CCCCC4)ccc32)cc1)OC(C)C` (stereo not drawn) it is 2. The same measure, in the same setting: the figure for `CCCOP(=O)(OCCC)c1ccc(NC(=O)C2SCC(=O)c3cc(C4CCCCC4)ccc32)cc1` (stereo not drawn) is 1.5; for `CCOP(=O)(CCc1ccc(NC(=O)C2SCC(=O)c3cc(C4CCCCC4)ccc32)cc1)OCC` (stereo not drawn) it is 1.5. `CCOP(=O)(OCC)c1ccc(NC(=O)C2SCC(=O)c3cc(C4CCCCC4)ccc32)cc1` (stereo not drawn) returned an ALP activity of 1.6. `COP(=O)(OC)c1ccc(NC(=O)C2SCC(=O)c3cc(C4CCCCC4)ccc32)cc1` (stereo not drawn) returned an ALP activity of 1.5.

Another assay has the same target. Nature of the assay: Effect of 10E-5 M compound on alkaline phosphatase activity in culture of rat bone marrow stromal cells. Format: tissue-based. The procedure, abridged:
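Femoral marrow stromal cells from 7-week-old male Sprague-Dawley rats. Primary culture 1 week in α-MEM (10 mM HEPES pH 7.0, 15% FBS, 2 mM glutamine, 50 μg/mL ascorbate, 10 mM β-glycerophosphate, 10^-7 M dexamethasone), 37 °C, 5% CO2. Subcultured at 4 × 10^4 cells/well; compound (10 mM stock in EtOH-DMSO 1:1 or DMF) from day 1 to day 10-14, medium changed every other day. Lysate ALP (Lowry method) in nmol/min/well; mean ± SE, n = 5–10.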
`CCOP(=O)(Cc1ccc(NC(=O)[C@@H]2Cc3cc(OC)c(OC)cc3C(=O)CS2)cc1)OCC` yielded an ALP activity of 770.

Regarding `CCOP(=O)(Cc1ccc(NC(=O)C2Cc3cc(OC)c(OC)cc3C(=O)CS2)cc1)OCC` (racemic), the ALP activity stood at 1910.

The target in another assay is T2, Alkaline phosphatase, tissue-nonspecific isozyme (Mus musculus) (UniProt P09242).
T2 sequence (whole entry): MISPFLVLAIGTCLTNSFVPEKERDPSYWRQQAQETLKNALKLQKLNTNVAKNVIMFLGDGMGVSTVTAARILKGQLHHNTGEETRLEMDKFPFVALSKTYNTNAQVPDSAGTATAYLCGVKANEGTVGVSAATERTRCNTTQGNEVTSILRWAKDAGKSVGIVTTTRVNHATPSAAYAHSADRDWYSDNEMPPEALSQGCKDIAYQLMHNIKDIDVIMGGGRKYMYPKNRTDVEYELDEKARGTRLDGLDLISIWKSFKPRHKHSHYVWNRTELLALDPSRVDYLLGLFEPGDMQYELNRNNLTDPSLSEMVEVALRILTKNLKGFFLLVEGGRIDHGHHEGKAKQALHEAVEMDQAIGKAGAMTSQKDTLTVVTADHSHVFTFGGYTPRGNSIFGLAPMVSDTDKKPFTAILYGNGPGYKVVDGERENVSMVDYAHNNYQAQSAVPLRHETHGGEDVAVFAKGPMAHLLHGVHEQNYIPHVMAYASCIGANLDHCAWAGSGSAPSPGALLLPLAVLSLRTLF
Nature of the assay: Alkaline phosphatase stimulatory activity of 10E-5 M compound in culture of MC3T3-E1 in presence of 3 ng/mL of BMP. The procedure, abridged: (§2)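 Mouse osteoblastic MC3T3-E1 cells, 3000 cells/well, grown 3 days in α-MEM with 10% FBS, then switched to α-MEM with 1% FBS plus compound, with or without recombinant Xenopus BMP-4/7 heterodimer (3 ng/mL), for 3 more days. ALP in lysate supernatant read as absorbance at 405 nm; mean ± SE, n = 6; Dunnett's test vs matching control.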
For the compound `CCOP(=O)(Cc1ccc(NC(=O)[C@@H]2Cc3cc(OC)c(OC)cc3C(=O)CS2)cc1)OCC`, the ALP activity was determined as 0.131. On the same count and under the same terms, to `CCOP(=O)(Cc1ccc(NC(=O)[C@H]2Cc3cc(OC)c(OC)cc3C(=O)CS2)cc1)OCC` belongs 0.199; to `CCOP(=O)(Cc1ccc(NC(=O)C2Cc3cc(OC)c(OC)cc3C(=O)CS2)cc1)OCC` (racemic), 0.169.

Another assay concerns the target T2, Alkaline phosphatase, tissue-nonspecific isozyme (Mus musculus). Briefly: Alkaline phosphatase stimulatory activity of 10E-5 M compound in culture of MC3T3-E1 in absence of BMP. The procedure, abridged:
as §2
In turn, `CCOP(=O)(Cc1ccc(NC(=O)[C@@H]2Cc3cc(OC)c(OC)cc3C(=O)CS2)cc1)OCC` showed an ALP activity of 0.12. `CCOP(=O)(Cc1ccc(NC(=O)[C@H]2Cc3cc(OC)c(OC)cc3C(=O)CS2)cc1)OCC`: the ALP activity came out at 0.164. As to `CCOP(=O)(Cc1ccc(NC(=O)C2Cc3cc(OC)c(OC)cc3C(=O)CS2)cc1)OCC` (racemic), the ALP activity was 0.143.

The values are drawn from ChEMBL document CHEMBL1132592, “Synthesis of novel 2-benzothiopyran and 3-benzothiepin derivatives and their stimulatory effect on bone formation” (J Med Chem, 1999).
